Many of the other results were omitted from the sample, so hits are more common in it than they were.
ROMK primary = modulators of human ROMK potassium channel | B-score at 10 µM | actives 2% (n = 130,000) | AID 1918 | Tet-inducible ROMK, thallium flux fluorescence; actives lie on both sides | P48048;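 active = signal ratio slope over the read window, or its plate-corrected B-score, at least 3 SD from the plate mean, either direction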;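 note: B-score of the F/F0 ratio slope over 7 to 12 s after thallium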
Target sequence (P48048 whole entry, looked up): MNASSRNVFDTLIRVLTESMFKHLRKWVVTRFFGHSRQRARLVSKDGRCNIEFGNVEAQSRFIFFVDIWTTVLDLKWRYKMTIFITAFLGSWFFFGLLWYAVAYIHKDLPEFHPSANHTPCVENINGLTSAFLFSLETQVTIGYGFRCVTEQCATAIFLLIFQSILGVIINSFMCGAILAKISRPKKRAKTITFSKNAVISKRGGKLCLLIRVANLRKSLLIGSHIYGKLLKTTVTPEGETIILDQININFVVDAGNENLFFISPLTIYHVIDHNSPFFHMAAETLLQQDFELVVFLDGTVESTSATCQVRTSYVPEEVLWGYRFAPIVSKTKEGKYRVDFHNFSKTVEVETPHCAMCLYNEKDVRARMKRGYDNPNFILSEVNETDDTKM
Calb biofilm kill = mixtures killing C. albicans biofilm | C. albicans biofilm persisters + clotrimazole, fluorescence viability; primary screen in compound mixtures of four per well | inhibition, % at 7.6 µM | actives 0.02% (n = 120,000) | AID 1242;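 active = inhibition above 30.3% in the primary screen of four-compound pools, then above 30% when the compound was retested; inconclusive = passed the primary limit but could not be retested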;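 note: compounds exposed to preformed 24 h biofilms for 48 h; 0% = untreated biofilm control and 100% = clotrimazole plus chlorhexidine kill blank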
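System: C. albicans CAF4-2 wild-type biofilms; Medium: RPMI/MOPS medium, pH 7.0; Reagent: Clotrimazole, 50 µg/mL; Times: biofilm formation 24 h, compound exposure 48 h, 37 °C; Detection: 2-h Alamar Blue fluorescence, 535/590 nm excitation/emission; Evaluation: percent inhibition of biofilm viability.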
ROMK hit retest = human ROMK channel modulation, retest confirmation | shares compounds with ROMK primary | ROMK thallium flux, fluorescence ratio; hits give low values | normalized thallium flux (F/F0 slope) at 10 µM | actives 54% (n = 3,000);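 active = Flux at 10 µM at least 3 SD below or above vehicle control mean in one or both replicates; inconclusive = no clear call, values can overlap the other calls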
The depositor's hits bear a star; ? = inconclusive; · = no result shown.

SMILES	ROMK primary	Calb biofilm kill	ROMK hit retest
Cc1cccc(N=Cc2cc(Br)cc(Cl)c2O)c1	4.1*	6	0.12*
COCCCn1c2nc3ccccc3nc2c2c(=O)n(Cc3ccc(Cl)cc3)cnc21	-1.2	·	·
CCN(CC)S(=O)(=O)c1ccc(S(=O)(=O)Nc2ccc(C(=O)N3CCCC3)cc2)cc1	-0.099	·	·
CCOC(=O)CN1C=C(c2ccc3ccccc3n2)C(C[N+](=O)[O-])c2ccccc21 (stereo unspecified)	-3.8*	·	0.049*
O=C(c1ccco1)N1N=C(c2ccncc2)CC1(O)C(F)(F)F (stereo unspecified)	-0.7	3	·
Cc1cc(C(=O)CSc2nnnn2-c2ccccc2)c(C)n1-c1ccc2c(c1)OCO2	0.12	14	·
CC(=O)N1CCN(C(=S)c2cccc([N+](=O)[O-])c2)CC1	0.59	18	·
C=CCc1ccc(OCCOCCNCCCC)c(OC)c1	-1.4	·	·
Clc1ccc(OCCn2ccnc2)c2ccccc12	-3.2*	·	?
COc1ccc(C(=O)NC2CCN(C(=S)Nc3ccccc3C)CC2)cc1	-0.044	12	·
CCc1nc2ccccc2c(C(=O)OCC(=O)NC(=O)c2cccn2C)c1C	·	20	·
O=C1CCCc2nc3c(cc21)C(O)Oc1ccccc1-3 (stereo unspecified)	·	-1	0.075
O=C(N/N=C/C1=C(N2CCOCC2)C(=C\c2ccccc2)/CC1)Nc1ccccc1	·	13	·
CCC(=O)c1ccc(OCC(O)CN2CCN(c3ccc(F)cc3)CC2)cc1 (stereo unspecified)	-0.28	·	·
CC(=O)Nc1ccc(NC(=O)Cc2ccc(F)cc2)cc1	0.49	5	·
Cc1c(CCOC(=O)c2cc([N+](=O)[O-])cc([N+](=O)[O-])c2)sc[n+]1CC(=O)c1ccccc1	-0.54	14	·
Cc1ccc(OCc2nnc(SCc3ccc(C#N)cc3)n2-c2ccc(C)cc2)cc1	1.8	·	·
CC(=O)N=c1c(C#N)cc2c(=O)n3cccc(C)c3nc2n1CCCOC(C)C	·	20	·
O=C(NC(Nc1ncc(S(=O)(=O)c2ccc([N+](=O)[O-])cc2)s1)(C(F)(F)F)C(F)(F)F)c1ccc(Cl)cc1	-3*	·	0.079
Cc1cccc(N2CCN(C(=O)CC(NC(=O)c3ccccc3Cl)c3ccccc3)CC2)c1C (stereo unspecified)	-4.7*	14	0.054*
CC(C)Nc1nnc(SC(C)C(=O)NCc2ccc3c(c2)OCO3)s1 (stereo unspecified)	1.7*	1	0.077
O=C(OCC#CCSc1nnc(-c2cccc3ccccc23)o1)c1cccs1	-1.2	·	·
CCN1/C(=C/c2ccc3ccccc3[n+]2CC)C=Cc2ccccc21	-4.7*	·	0.038*
CCS(=O)(=O)Nc1ccc(C2=NN(C(=S)Nc3ccccc3)C(c3ccco3)C2)cc1 (stereo unspecified)	·	-2	·
C[C@H](NC(=O)OCc1ccccc1)C(=O)NNC(=O)[C@H](Cc1ccccc1)NC(=O)OC(C)(C)C	·	18	·
SMILES	ROMK primary	Calb biofilm kill	ROMK hit retest
COc1ccccc1C(=O)c1cc2ccc(O)cc2oc1=O	·	7	·
C=CCN=C1S/C(=C/c2cccc([N+](=O)[O-])c2)C(=O)N1CC=C	·	14	·
O=c1oc2ccccc2nc1/C=C(\O)c1ccc(Br)cc1	0.36	29	·
COc1ccc(Br)cc1CN(C)CC(=O)NCCc1ccccc1	-0.81	16	·
CCCCOc1ccccc1C(=O)NCCCC(=O)O	0.3	·	·
Cc1n[nH]c(C)c1CNCc1c(C(=O)N2CCCCCCC2)nc2ccc(Cl)cn12	·	13	·
CSC1=NSC2=NC(=O)/C(=C/c3coc4ccccc4c3=O)C(=N)N12	·	10	·
CCOCC(=O)Nc1ccccc1C(=O)N1CCOCC1	-1.4	7	·
CC(=O)c1ccc(N(C(=O)CS(=O)CC(=O)Nc2ccc(F)cc2)C(C(=O)NC2CCCCC2)c2cccs2)cc1 (stereo unspecified)	-3.3*	18	0.072
COc1ccc(-c2cc(C(=O)Nc3c(Cl)cc(Cl)cc3Cl)c3ccccc3n2)cc1OC	-0.43	14	·
CCN(CC)C(=O)CSc1nc2ccccc2c(=O)n1CC1CCCCC1	-2.4	·	0.061*
O=C(NNC(=S)Nc1ccccc1)c1ccc2ncccc2c1	-0.12	2	·
CCOC(=O)N1CCN(C(=O)COc2ccc(Cl)cc2)CC1	-1.6	·	·
Cc1ccc(-n2[nH]c(C)c(C=Nc3ccc(S(=O)(=O)Nc4nccs4)cc3)c2=O)cc1	·	-6	·
N/C(=N\OC(=O)c1ccc(Cl)cc1)c1[nH]ncc1Br	-0.044	17	·
CC(NC(=O)/C(C#N)=C/c1cccs1)c1ccccc1 (stereo unspecified)	-4.6*	2	0.054*
CC(=O)c1ccc(Nc2cc(C)nc3ccccc23)cc1	-0.024	19	·
N#C/C(=C\c1ccccn1)c1nc2ccccc2s1	-5.7*	-5	0.032*
Cc1cc(S(=O)(=O)Nc2ccc(N(C)C)cc2)c(C)s1	0.21	·	·
COc1ccc(N/C=C\C(=O)c2ccc3c(c2)OCO3)cc1	0.56	·	·

Screens: PubChem, several laboratories
